Data from ChEMBL document CHEMBL1141187, “New potential anticancer agents based on the anthranilic acid scaffold: synthesis and evaluation of biological activity” (2005).

Assays:
Type in all cases: functional
[1] = test system: SF-268; assay: Antiproliferative activity against human CNS SF268 cell line
In short: (§1)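 Part of the NCI ~60 human tumor cell line panel screen. Each compound was tested at five concentrations in 10-fold dilutions from 10^-4 to 10^-8 M. GI50 is read from dose-response curves as the molar concentration giving 50% inhibition of net cell growth, and is also reported as pGI50 (-log molar).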

[2] = test system: SN12C; assay: Antiproliferative activity against human renal SN12C cell line; in short: as §1
[3] = test system: SW-620; assay: Antiproliferative activity against human colon SW620 cell line; in short: as §1
[4] = test system: NCI-H23; assay: Antiproliferative activity against human lung NCI-H23 cell line; in short: as §1
[5] = test system: UACC-62; assay: Antiproliferative activity against human melanoma UACC62 cell line; in short: as §1
[6] = test system: K562; assay: Antiproliferative activity against human leukemia K562 cell line; in short: as §1
[7] = test system: MCF7; assay: Antiproliferative activity against human breast cancer MCF7 cell line; in short: as §1

Row | SMILES | GI50 [1] [µM] | GI50 [2] [µM] | GI50 [3] [µM] | GI50 [4] [µM] | GI50 [5] [µM] | GI50 [6] [µM] | GI50 [7] [µM]
1 | O=C(Oc1ccccc1Cl)c1ccccc1Nc1cccc(C(F)(F)F)c1 | 20.4 | 23.4 | 8.13 | 20 | 17 | 2.69 | 33.9
2 | O=C(Oc1ccc(Cl)cc1)c1ccccc1Nc1ccnc(C(F)(F)F)c1 | 4.37 | 2.95 | 6.61 | 2.82 | 2.63 | 3.63 | 3.72
3 | O=C(Oc1ccc(Cl)cc1Cl)c1ccccc1Nc1ccnc(C(F)(F)F)c1 | 3.09 | 3.02 | 4.57 | 3.55 | 2.29 | 3.02 | 3.63
4 | O=C(Oc1cccnc1)c1ccccc1Nc1ccnc(C(F)(F)F)c1 | 0.331 | 0.0708 | 0.0407 | 0.0363 | 0.288 | 0.0427 | 0.0457
5 | O=C(Oc1cccnc1)c1cccnc1Nc1ccnc(C(F)(F)F)c1 | 5.62 | 6.46 | 5.5 | 6.31 | 5.75 | 5.13 | 2.69
6 | O=C(Oc1ccccc1Cl)c1cccnc1Nc1ccnc(C(F)(F)F)c1 | 10 | 4.07 | 3.72 | 8.71 | 6.17 | 4.57 | 3.63
7 | O=C(Oc1c(Cl)cc(Cl)cc1Cl)c1ccccc1Nc1ccnc(C(F)(F)F)c1 | 3.89 | 3.09 | 4.57 | 2.57 | 1.74 | 2.4 | 4.68
8 | O=C(Oc1ccccc1Cl)c1ccccc1Nc1ccnc(C(F)(F)F)c1 | 2.24 | 0.331 | 0.363 | 0.257 | 0.309 | 0.0513 | 0.282
9 | O=C(Oc1cccc(Cl)c1)c1ccccc1Nc1ccnc(C(F)(F)F)c1 | 3.02 | 2.95 | 4.37 | 2.4 | 2.04 | 3.24 | 4.79
10 | COc1cccc(OC(=O)c2ccccc2Nc2ccnc(C(F)(F)F)c2)c1 | 4.68 | 5.37 | 4.07 | 2.04 | 3.09 | 0.741 | 7.24
